From paper PMC6057249 (The Indian Journal of Medical Research, 2018)
≈ marks a conversion by molar mass, not a printed value. Where “and” joins values, the source holds several entries; their conditions need not be identical. Equal values may be shown once. Read-outs that look alike come from different tables or passages of the source. Bridge positions count the residues as written; N and C are the ends. Square brackets hold non-standard residues; d marks the D form. Peptide text beside a SMILES is read from it. * marks the point of attachment. X1 = CC[C@H](C)CCCCC(=O)*; Dab = NCC[C@H](N)C(=O)O

Columns and labels:
[1] = format: in vivo, human; details: for AUC after 5th dose: individual patients, steady state, plasma, AUC0-8; for average steady-state concentration (Css, avg) of formed colistin, median: six patients receiving 2 MU q8h, no loading dose
Summary of the method: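 CMS was given by 1-h i.v. infusion every 8 h. Heparinized venous blood was drawn pre-dose, at end of infusion, then 30 min and 1.5, 2, 4, 6, 8 h after dose 1 and dose 5 (steady state). Plasma (200 μl) was stored at −80°C. CMS was acid-hydrolysed (5% formic acid, 30 min), and colistin A+B were quantified by UHPLC-MS/SRM against a reserpine internal standard. Values are total colistin, with outliers omitted.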

Acinetobacter baumannii = assay: MIC for colistin by E-test; format: cell-based; details: isolate of the individual patient
Summary of the method: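 Organisms came from positive cultures of ICU patients with MDR Gram-negative bloodstream infection and were identified and susceptibility-tested. Colistin MIC for each patient's isolate was determined by E-test per the manufacturer's instructions.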

[2] = cited from earlier work
[3] = test system: MDR Gram-negative infections; assay: Bacteriological profile and clinical outcome of patients on colistin monotherapy; format: in vivo, human; details: 1-2 MU i.v. every 8 h
Summary of the method: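 ICU patients >12 yr with normal renal function and bloodstream infection by an MDR Gram-negative organism susceptible only to colistin. They received colistin monotherapy as CMS by 1-h i.v. infusion every 8 h, without a loading dose, for […]. Follow-up cultures were taken. Exclusions were expected survival <72 h, pregnancy, burns >20% of body surface, and cystic fibrosis.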

[4] = stored plasma samples; to be estimated within four months; ref [17]; cited from earlier work

In the case of CC[C@H](C)CCCCC(=O)N[C@@H](CCN)C(=O)N[C@H](C(=O)N[C@@H](CCN)C(=O)N[C@H]1CCNC(=O)[C@H]([C@@H](C)O)NC(=O)[C@H](CCN)NC(=O)[C@H](CCN)NC(=O)[C@H](CC(C)C)NC(=O)[C@@H](CC(C)C)NC(=O)[C@H](CCN)NC1=O)[C@@H](C)O [colistin] (X1-[Dab]T[Dab][Dab][Dab][dL]L[Dab][Dab]T; lactam 4-C), the “terminal half-life, range” value ([1]; 2 MU i.v. every 8 h, after 1st dose) is reported as 4.7 to 9.84 h, the “terminal half-life, range” value ([1]; 2 MU i.v. every 8 h, after 5th dose) is reported as 2.72 to 8.5 h and the “AUC after 5th dose” value ([1]; 1 MU i.v. every 8 h) is reported as 5.4 mg·h/L and 8.5 mg·h/L and 3.5 mg·h/L. For the same compound, the “AUC after 5th dose” value ([1]; 2 MU i.v. every 8 h) was 15.8 mg·h/L and 6.0 mg·h/L and 4.4 mg·h/L, the “Vd for a majority of patients” value ([1]; patients of this study) was “more than 1.0 l/kg” and the “average steady-state concentration (Css, avg) of formed colistin, median” value ([1]; after 1st dose) was 570 ng/mL. The “average steady-state concentration (Css, avg) of formed colistin, median” value ([1]; after 5th dose) was 720 ng/mL, the MIC (Acinetobacter baumannii) was 0.125 µg/mL (≈ 0.107 µM) and the “apparent terminal t1/2” value ([2]; 2 MU dosage regimen, ref Imberti et al [10]) was 5.9 ± 2.6 h. For the same compound, the t1/2 ([2]; after 2.8 MU dosage, ref Markou et al [11]) was 7.4 ± 1.7 h, the Vd ([2]; cystic fibrosis patients, single dose, ref [17]) was 0.09 (0.02) l/kg and the Vd ([2]; cystic fibrosis patients, steady state, ref [17]) was 0.09 (0.03) l/kg. The Vd ([2]; other Indian study, after both the single dose and at steady state, ref [7]) was 0.3 (0.2-0.5) l/kg, the Vd ([2]; other studies, ref [10]) was 1.5 ± 1.1 L/kg and the follow up cultures ([3]; all nine patients) was “sterile”. For the same compound, the “patients who did not survive” value ([3]; nine patients) was 30 per cent.
For colistin methanesulphonate [CMS], the “stability in stored samples (conversion of CMS to colistin)” value [4] is listed as “unstable”.
